Screening results as filed in PubChem BioAssay.
Sampled rows, rich in hits. Any-hit rate of the full collection: about 1.8%.
CHRM5 antagonist: human M5 muscarinic receptor antagonists, primary screen, CHO cells, Fluo-8 calcium fluorescence; AID 624040, 2012; 360,000 tested, 0.59% active; CHO-hM5 cells, ACh EC80; inhibition, % at 3 µM;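 active = inhibition above a per-plate cutoff, the mean of that plate's test compounds plus 3 SD, cut at about 27% in these data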
Target sequence (P08912 whole entry, looked up): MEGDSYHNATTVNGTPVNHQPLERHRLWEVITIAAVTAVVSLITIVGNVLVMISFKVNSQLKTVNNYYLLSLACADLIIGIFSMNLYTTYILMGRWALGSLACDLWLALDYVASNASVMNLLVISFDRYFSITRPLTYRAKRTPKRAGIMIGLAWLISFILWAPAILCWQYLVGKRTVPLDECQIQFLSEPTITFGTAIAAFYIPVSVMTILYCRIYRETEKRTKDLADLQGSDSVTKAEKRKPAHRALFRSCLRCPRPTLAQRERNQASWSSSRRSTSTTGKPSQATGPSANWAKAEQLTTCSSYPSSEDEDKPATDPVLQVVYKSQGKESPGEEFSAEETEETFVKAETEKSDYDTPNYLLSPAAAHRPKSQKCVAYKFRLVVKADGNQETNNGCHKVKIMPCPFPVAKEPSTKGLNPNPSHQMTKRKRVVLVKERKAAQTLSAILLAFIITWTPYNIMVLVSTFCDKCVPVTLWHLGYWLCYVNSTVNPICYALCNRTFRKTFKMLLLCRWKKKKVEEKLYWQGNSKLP
M5 PAM: human M5 muscarinic receptor positive allosteric modulators, primary screen, CHO-K1 cells, Fluo-8 calcium fluorescence; 360,000 tested, 0.3% active; Muscarinic acetylcholine receptor M5 (Homo sapiens), P08912; activation, % at 3 µM; CHO-K1 hM5, ACh EC20 PAM; 0% = ACh EC20, 100% = ACh EC100;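 active = activation above the run cutoff, the mean activation of all test compounds plus 3 SD, cut at about 18% in these data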
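system = human M5 receptor in CHO-K1 cells | reagent = EC20 acetylcholine as agonist stimulus | compound dosing = single-point, 3 µM nominal | incubation = Fluo-8 loading 80 min at 37 °C plus 30 min room temperature | detection = Fluo-8 calcium dye fluorescence, kinetic read | benchmarks = low control EC20 acetylcholine (0%), high control EC100 acetylcholine (100%)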
CHRM4 antagonist: human M4 muscarinic receptor antagonists, primary screen, CHO cells, Fluo-8 calcium fluorescence. Muscarinic acetylcholine receptor M4 (Homo sapiens), P08173. inhibition, % at 3 µM. CHO-hM4 cells, ACh EC80. 360,000 tested, 0.73% active. AID 624125, 2012;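 active = inhibition above its plate's cutoff, the mean inhibition of sample wells plus 3 SD, cut at about 27% in these data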
CHRM4 PAM: human M4 muscarinic receptor positive allosteric modulators, primary screen, CHO-K1 cells, Fluo-8 calcium fluorescence; Muscarinic acetylcholine receptor M4 (Homo sapiens), P08173; CHO-K1 hM4/Gqi5, ACh EC20; 0% = ACh EC20, 100% = maximal ACh; activation, % at 3 µM; 360,000 tested, 0.4% active; AID 624126, 2012;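 active = activation above its plate's cutoff, the mean activation of sample wells plus 3 SD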
CHRM4 agonist: human M4 muscarinic receptor agonists, primary screen, CHO-K1 cells, Fluo-8 calcium fluorescence; CHO-K1 hM4/Gqi5; vehicle 0%, full acetylcholine response 100%; activation, % at 3 µM; 360,000 tested, 0.14% active; AID 624127, 2012;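 active = activation above the run mean over all test wells plus 3 SD, cut at about 32% in these data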;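 also: peak over basal fluorescence ratio per well then scaled between controls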
CHRM5 agonist: human M5 muscarinic receptor agonists, primary screen, CHO-K1 cells, Fluo-8 calcium fluorescence | 360,000 tested, 0.19% active | activation, % at 3 µM | Muscarinic acetylcholine receptor M5 (Homo sapiens), P08912 | AID 624037, 2012 | CHO-K1 hM5 cells; 0% DMSO wells, 100% maximal acetylcholine response;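 active = activation above the run's mean over test compounds plus 3 SD, cut at about 23% in these data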;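 also: signal is peak over basal fluorescence ratio across the kinetic read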
Large screens that a line does not name were inactive.

CC(C)C(NC(=O)c1ccccc1)C(=O)NCCc1ccccc1 (stereo unspecified)	none
CCCCCCCCCn1c2c(c(=N)c3c1CCC3)CCCC2	CHRM5 antagonist 58, CHRM4 antagonist 63
CCN(CC(=O)Nc1c(F)cccc1F)C(=O)CC1CCCCC1	none
CCN(CC)CCC=C(c1cccs1)c1cccs1	CHRM5 antagonist 28.2, CHRM4 antagonist 47.5
CCCOC1CCCN(C(=O)c2ccc(OC3CCN(Cc4ccccn4)CC3)cc2)C1 (stereo unspecified)	none
Cc1ccc(/C=C/C(=O)NC2CCCCCCC2)o1	CHRM4 PAM 28.4
Cc1nccn1CCc1n[nH]c(=S)n1Cc1ccccc1	CHRM5 antagonist 33
COc1ccc(Nc2ncnc3c2cnn3-c2cccc(C)c2)cc1OC	none
O=C(Nc1ccc(Cl)cc1)Nc1ccccc1CC[N+](=O)[O-]	CHRM5 antagonist 28.8
COc1cc2c(cc1OC)CN(CC(=O)Nc1ccc(Cl)c(S(=O)(=O)N(C)C)c1)CC2	none
Cc1ccc(C)c(S(=O)(=O)N2CCC(c3nc4c(nnn4Cc4ccc(F)cc4)c(=O)[nH]3)CC2)c1	CHRM4 antagonist 49
CCn1cc(-c2ccccc2)c(C(=O)O)c1-c1ccc(OC)cc1	none
Cc1cccc(C)c1NC(=O)CN1CCN(C(=O)CN2C(=O)NC3(CCCCC3C)C2=O)CC1 (stereo unspecified)	CHRM4 PAM 23
O=C(CSc1nnc(NC(=O)c2ccc(F)cc2F)s1)NC1CCCC1	none
CC(C)(C)NS(=O)(=O)c1ccc(NC(=O)Cc2ccccc2[N+](=O)[O-])cc1	CHRM4 PAM 19.8
CN(CC(=O)Nc1ccccc1Cl)C(=O)COC(=O)c1ccccc1[N+](=O)[O-]	none
COc1ccc(C2/C=C\CN(C(=O)c3ccc(C)cc3)CC(=O)N2Cc2ccc(F)cc2)cc1 (stereo unspecified)	M5 PAM 18
CCc1nnc(NC(=O)CSc2nc3ccccc3o2)s1	none
c1ncn(C23CC4CC(CC(C4)C2)C3)n1	M5 PAM 21
CCOc1cc(CNCCc2ccc(S(N)(=O)=O)cc2)ccc1OCc1ccc(Cl)cc1	CHRM4 antagonist 42
Cc1ccc(C(C)C)c(OCCCn2ccnc2C)c1	CHRM5 antagonist 91, CHRM4 antagonist 73
Cc1csc(C(=O)O)c1NC(=O)c1ccc(F)cc1	none
Cc1ccc(S(=O)(=O)NC(C)(C)CN2CCc3ccccc3C2)cc1	none
CC(=O)Nc1cccc(-c2ccnc3c2CC(C(=O)Nc2cccc(N(C)C)c2)O3)c1 (stereo unspecified)	none
COc1cccc(S(=O)(=O)N(C)C[C@H]2Oc3cc(Br)ccc3S(=O)(=O)N([C@@H](C)CO)C[C@H]2C)c1	none
O=S(=O)(c1ccccc1)N1CCC(Oc2ccc(-n3cnnn3)cc2)CC1	CHRM4 antagonist 28
COc1cc(NC(=O)c2ccc([N+](=O)[O-])cc2)ccc1NC(=O)C(C)C	none
C[C@H](NC(=O)c1nc[nH]c1C(=O)NCc1ccc(CNC(=O)OC(C)(C)C)cc1)C(=O)OCc1ccccc1	CHRM5 antagonist 29.3, CHRM4 antagonist 49.7
O=C(Nc1ccccc1F)C1CCN(S(=O)(=O)c2cccnc2)CC1	none
CCC1(c2ccc(F)cc2)NC(=O)N(CC(=O)NCc2ccccc2Cl)C1=O (stereo unspecified)	none
CC(=O)Nc1cccc(NC(=O)C2CCCN2C(=O)Nc2cccc(F)c2)c1 (stereo unspecified)	M5 PAM 21
O=C(O)CSc1nnc(CSc2nc3ccccc3s2)n1-c1ccccc1	M5 PAM 20
C[C@H]1CC[C@@]2(O[C@@H](CCO)C[C@@H](O)[C@@H]2O)O1	none
Cc1ccc(S(=O)(=O)Oc2ccc(/C=C(/NC(=O)c3ccccc3)C(=O)Nc3ccccc3)cc2)cc1	CHRM4 antagonist 28
O=C(NNC1CC(=O)N(c2ccc(Br)cc2)C1=O)c1ccco1 (stereo unspecified)	none
COC(=O)CCNC(=O)CCc1ccc(S(=O)(=O)N2CCCCCC2)cc1	none
CCOC(=O)C1CCN(C(=O)CCCN2C(=O)c3ccccc3C2=O)CC1	none
CCCCC(CC)C(=O)Nc1ccc(C)c(O)c1 (stereo unspecified)	none
O=C(c1cccc(OC2CCN(Cc3cc(F)cc(F)c3)CC2)c1)N1CCCC1	none
O=c1c2cc(NC(=S)NCCCN3CCC(Cc4ccccc4)CC3)ccc2nc2n1CCCCC2	CHRM4 antagonist 44
Cc1c(NC(=O)Nc2cccc(Cl)c2)c(=O)n(-c2ccccc2)n1C	none
Cc1cc(C(=O)N2CCC(C)CC2)on1	M5 PAM 18.4
Cc1cc(C)nc(/N=C(\N)Nc2ccc(F)c([N+](=O)[O-])c2)n1	CHRM4 agonist 55
C#CCOC(=O)C[N+](C)(C)CC#Cc1ccccc1	none
O=C(O)C1CCCCC1C(=O)NCc1ccccc1 (stereo unspecified)	none
COc1cc2c(cc1Cl)/C(=C\CCN(C)C)c1ccccc1S2	CHRM4 antagonist 33
CCOC(=O)C1=C[C@@H](c2ccccc2)N(S(=O)(=O)c2ccc(C)cc2)[C@H]1c1ccc(OC)cc1	none
CN(CCN(C)C(C)(C)C)C(=O)C(c1ccccc1)c1ccccc1	CHRM5 antagonist 31, CHRM4 antagonist 91
CCN(CC)C(=O)Cn1cc(C(=O)C(=O)N(CC)C2CCCCC2)c2ccccc21	none
CCNC(=O)CC1C(=O)N(CC)C(=S)N1NC(=O)c1ccccc1 (stereo unspecified)	CHRM5 antagonist 28.5, M5 PAM 28.1, CHRM4 PAM 16.6
COc1cccc2sc(Nc3nc(-c4ccccn4)cs3)nc12	CHRM5 antagonist 29.5, CHRM4 antagonist 37.0
Cc1cc(OC(F)F)ccc1NC(=O)Nc1ccc([N+](=O)[O-])cc1	CHRM5 antagonist 27.4
Cc1ccc(NS(=O)(=O)c2cc([N+](=O)[O-])ccc2NNC(=S)Nc2cc(C)ccc2C)c(C)c1	CHRM5 antagonist 37.0
C#CC[N+]1(CC#Cc2ccccc2)CCCCC1	none
NC(c1csc(NC(=O)Nc2ccccc2)n1)C1CCCCC1 (stereo unspecified)	none
COc1cccc(C(NC(C)=O)c2nc(-c3ccc(F)cc3OC)cs2)c1 (stereo unspecified)	none
Cc1nnc(SCC(=O)N2N=C(c3ccc(Cl)cc3)CC2c2ccco2)[nH]c1=O (stereo unspecified)	CHRM4 PAM 23
CC(=O)c1ccc(N2CCN(C(=O)C3(S(=O)(=O)c4ccc(Cl)cc4)CC3)CC2)cc1	none
